Microsomal CLint, Papp B→A and Papp A→B data for 19 compounds are collected here from ChEMBL document CHEMBL2177064, “Discovery and optimization of a novel spiropyrrolidine inhibitor of β-secretase (BACE1) through fragment-based drug design” (J Med Chem, 2012).

Data set [1] is described as follows: Intrinsic clearance in human liver microsomes assessed per mg of protein. It is filed as ADME, Microsome. The settings on record: read-out: CLH.
Data set [2] can be described thus: Permeability from basal to apical side of RRCK cells at 2 uM. It is filed as ADME, cell-based, Canis lupus familiaris, MDCKII-LE. The settings on record: dog, MDCK; read-out: permeability. The method, boiled down: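 Basal→apical transfer rate of test compound at 2 μM across contiguous RRCK cell monolayers, quantified by MS.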
Data set [3] is described as follows: Permeability from apical to basal side of MDCK cells. It is filed as ADME, cell-based, Canis lupus familiaris. The settings on record: dog, read-out: permeability. Put shortly:
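Test compound applied at 2 μM to contiguous cell monolayers. Apical-to-basal transfer rate quantified by mass spectrometry.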

A value given as a limit tells only on which side of the number the result lay.

As to `CNC(=O)[C@H]1C[C@]2(CN1)C(=O)Nc1ccccc12`, the microsomal CLint in data set [1] stood at 14.3 µL/min/mg. In data set [2], the Papp B→A at 2 µM came to 4.86 ×10⁻⁶ cm/s.
For `CN(C(=O)[C@H]1C[C@]2(CN1)C(=O)Nc1ccccc12)C1CCOCC1`, the microsomal CLint in data set [1] was under 8 µL/min/mg. Moreover, the Papp B→A at 2 µM in data set [2] amounted to 2.92 ×10⁻⁶ cm/s.
For `O=C1Nc2ccccc2[C@@]12CN[C@@H](CCCc1ccccc1)C2`, the microsomal CLint in data set [1] came out at 91.3 µL/min/mg. Moreover, the Papp B→A at 2 µM in data set [2] is 11.4 ×10⁻⁶ cm/s.
In the case of `O=C1Nc2ccccc2[C@]12CCNC2`, the Papp A→B in data set [3] is 12.2 ×10⁻⁶ cm/s.
For the compound `O=C1Nc2ccccc2[C@@]12CN[C@@H](c1ccccc1)C2` (racemic), in data set [1], the microsomal CLint amounted to 16.6 µL/min/mg. Further, the Papp B→A at 2 µM in data set [2] was determined as 29.6 ×10⁻⁶ cm/s.
With `O=C1Nc2ccccc2[C@@]12CN[C@@H](COCc1ccccc1)C2`, in data set [1], the microsomal CLint was 24.7 µL/min/mg. Further, in data set [2], the Papp B→A at 2 µM stood at 23.9 ×10⁻⁶ cm/s.
With `N#CC1(OC(=O)[C@H]2C[C@]3(CN2)C(=O)Nc2ccccc23)CCCCC1`, the Papp B→A at 2 µM in data set [2] amounted to 22.7 ×10⁻⁶ cm/s.
Take `N#Cc1ccc(COC(=O)[C@H]2C[C@]3(CN2)C(=O)Nc2ccccc23)cc1`: the Papp B→A at 2 µM in data set [2] is 18.4 ×10⁻⁶ cm/s.
Still for that read-out and setting: under `COC(=O)[C@H]1C[C@]2(CN1)C(=O)Nc1ccccc12` stands 29.5 ×10⁻⁶ cm/s; under `O=C(OC1CCOCC1)[C@H]1C[C@]2(CN1)C(=O)Nc1ccccc12`, 25 ×10⁻⁶ cm/s.
Regarding `O=C1Nc2ccccc2[C@@]12CN[C@@H](CNCc1ccccc1)C2`, the microsomal CLint in data set [1] was found to be 76.7 µL/min/mg. Further, the Papp B→A at 2 µM in data set [2] is 13.5 ×10⁻⁶ cm/s.
With `O=C(NCc1ccccc1)[C@H]1C[C@]2(CN1)C(=O)Nc1ccccc12`, the microsomal CLint in data set [1] worked out at 15 µL/min/mg.
For `CN(C)C(=O)[C@H]1C[C@]2(CN1)C(=O)Nc1ccccc12`, in data set [1], the microsomal CLint is under 8 µL/min/mg.
Turning to `N#Cc1ccc(COC(=O)[C@H]2C[C@]3(CN2)C(=O)Nc2ccccc23)cc1Br`, the Papp B→A at 2 µM in data set [2] came out at 10.2 ×10⁻⁶ cm/s.
Still for that read-out and setting: under `COC(=O)N1CCC(OC(=O)[C@H]2C[C@]3(CN2)C(=O)Nc2ccccc23)CC1` stands 20.9 ×10⁻⁶ cm/s.
For the compound `O=C(OCc1ccc(Br)cc1)[C@H]1C[C@]2(CN1)C(=O)Nc1ccccc12`, in data set [2], the Papp B→A at 2 µM was found to be 7.11 ×10⁻⁶ cm/s.
For `O=C1Nc2ccccc2[C@@]12CN[C@@H](CNCc1cccc(C(F)(F)F)c1)C2`, the microsomal CLint in data set [1] is 94.8 µL/min/mg.
For the compound `O=C(OC1CCS(=O)(=O)c2ccc(Br)cc21)[C@H]1C[C@]2(CN1)C(=O)Nc1ccccc12` (mixture of isomers), in data set [2], the Papp B→A at 2 µM came out at 49.1 ×10⁻⁶ cm/s.
Still for that read-out and setting: under `O=C(OCc1ccccc1)[C@H]1C[C@]2(CN1)C(=O)Nc1ccccc12` stands 30.4 ×10⁻⁶ cm/s.
